These compounds were tested on Rattus norvegicus (assay: Antiallergic activity after intravenous administration using rat reaginic passive cutaneous anaphylaxis (PCA) test.). Settings: not given.
Type: functional
In short: (§1)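 Inhibition in the rat reaginic PCA test after dosing; significance of each value judged by Student's t test.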

Row | Compound | ID50 [µM/kg]
1 | CC1CCC(=NNc2ccccc2)c2ncc(C(=O)O)c(=O)n21 (stereo in doubt) | 0.3

Same assay, conditions: Rattus norvegicus, iv; read-out: ID50 (the source's name)

Row | Compound | ED50 [µmol/kg]
2 | CC1CC=C(Nc2ccc(O)cc2)c2ncc(C(=O)O)c(=O)n21 (stereo unspecified) | 2.93
3 | CCO/N=C1\CCC(C)n2c1ncc(C(=O)OCC)c2=O (stereo unspecified) | 41.2
4 | CC1CC=C(Nc2ccc(F)cc2)c2ncc(C(=O)O)c(=O)n21 (stereo unspecified) | 8.6
5 | CC1CCCc2ncc(C(=O)O)c(=O)n21 (stereo unspecified) | 240
6 | O=C(O)c1cc(=O)c2c(OCC(O)COc3cccc4oc(C(=O)O)cc(=O)c34)cccc2o1 [CROMOLYN SODIUM] | 1
7 | CC1CC=C(N(C)c2ccccc2)c2ncc(C(=O)O)c(=O)n21 (stereo unspecified) | > 100
8 | CCOC(=O)c1cnc2n(c1=O)C(C)CC/C2=N\O (stereo unspecified) | 100
9 | CCc1nc2n(c(=O)c1C(=O)O)C(C)CC/C2=N\O (stereo unspecified) | > 100
10 | CC1CC/C(=N\O)c2ncc(C(=O)O)c(=O)n21 (stereo unspecified) | 19.4
11 | Cc1ccccc1NC1=CCC(C)n2c1ncc(C(=O)O)c2=O (stereo unspecified) | 5.4
12 | CCO/N=C1\CCC(C)n2c1ncc(C(=O)O)c2=O (stereo unspecified) | 24.3
13 | CC1CC=C(Nc2ccccc2C(=O)O)c2ncc(C(=O)O)c(=O)n21 (stereo unspecified) | 0.66
14 | CC(=O)c1cccc(NC2=CCC(C)n3c2ncc(C(=O)O)c3=O)c1 (stereo unspecified) | 0.36
15 | CC1CCC(C(=O)Nc2ccccc2)c2ncc(C(=O)O)c(=O)n21 (stereo unspecified) | 0.56
16 | CC1CC=C(Nc2cccc(F)c2)c2ncc(C(=O)O)c(=O)n21 (stereo unspecified) | 1.4
17 | CC1CCC(/C(S)=N/c2ccccc2)c2ncc(C(=O)O)c(=O)n21 (stereo unspecified) | 9.1
18 | CC1CC/C(=N\N)c2ncc(C(=O)O)c(=O)n21 (stereo unspecified) | 42
19 | C[C@H]1CC=C(Nc2ccccc2)c2ncc(C(=O)O)c(=O)n21 | 1.2
20 | CC1CC=C(Nc2ccccc2)c2ncc(C(=O)O)c(=O)n21 (stereo unspecified) | 2.1
21 | C[C@@H]1CC=C(Nc2ccccc2)c2ncc(C(=O)O)c(=O)n21 | 100
22 | CC1CC=C(Nc2cccc(C(=O)O)c2)c2ncc(C(=O)O)c(=O)n21 (stereo unspecified) | 0.62
23 | Cc1nc2n(c(=O)c1C(=O)O)C(C)CC/C2=N\O (stereo unspecified) | > 100
24 | CC1CCC(=NNc2ccccc2)c2ncc(C(=O)O)c(=O)n21 (stereo in doubt; 2) | 0.6
25 | Cc1cccc(NC2=CCC(C)n3c2ncc(C(=O)O)c3=O)c1 (stereo unspecified) | 0.74
26 | CC1CC=C(Nc2ccc(C(=O)O)cc2)c2ncc(C(=O)O)c(=O)n21 (stereo unspecified) | 3.5

The compounds below were run on Rattus norvegicus (assay: Antiallergic activity after iv administration using rat reaginic passive cutaneous anaphylaxis (PCA) test;ins means insoluble.). Settings: not given.

Row | Compound | ID50
27 | CC1CCC(Nc2ccccc2)c2ncc(C(=O)O)c(=O)n21 (stereo unspecified) | Insoluble
28 | CC1CCC(C(=O)N(C)C)c2ncc(C(=O)O)c(=O)n21 (stereo unspecified) | Insoluble

Each compound was assayed on Rattus norvegicus (assay: Antiallergic activity after os administration using rat reaginic passive cutaneous anaphylaxis (PCA) test; insignificant activity; per os 10e3 umol/kg exhibited 31% protection). Settings: not given.
Type: functional

Row | Compound | Activity [%]
29 | CCOC(=O)c1cnc2n(c1=O)C(C)CCC2C(=O)Nc1ccccc1 (stereo unspecified) | 31

What follows are compounds tested on Rattus norvegicus (assay: Antiallergic activity after os administration using rat reaginic passive cutaneous anaphylaxis (PCA) test.). Settings: not given.
Type: functional
In short: as §1

Row | Compound | Activity [%]
30 | CC1CCC(/C=N/c2ccccc2)=C2NC=C(C(=O)O)C(=O)N21 (stereo unspecified) | 47

Same assay, conditions: read-out: ID50 (the source's name)

Row | Compound | ED50 [µmol/kg]
31 | CC1CC=C(Nc2ccc(O)cc2)c2ncc(C(=O)O)c(=O)n21 (stereo unspecified) | 100
32 | CC1CC=C(Nc2ccc3ccccc3c2)c2ncc(C(=O)O)c(=O)n21 (stereo unspecified) | 30.8
33 | CC1CC=C(Nc2cccc(C(=O)O)c2)c2ncc(C(=O)O)c(=O)n21 (stereo unspecified) | 92.6
34 | CC1CC=C(Nc2ccc(C(=O)O)cc2)c2ncc(C(=O)O)c(=O)n21 (stereo unspecified) | 277

What follows are compounds tested on Rattus norvegicus (assay: Antiallergic activity after iv administration using rat reaginic passive cutaneous anaphylaxis (PCA) test;Compound is toxic at 100 umol/kg.). Settings: not given.

Row | Compound | ID50 [µmol/kg]
35 | CC1CC=C(Nc2cccc(I)c2)c2ncc(C(=O)O)c(=O)n21 (stereo unspecified) | 10
36 | CC1CC=C(Nc2cccc(Br)c2)c2ncc(C(=O)O)c(=O)n21 (stereo unspecified) | 10

Reference: ChEMBL document CHEMBL1122377, “Nitrogen bridgehead compounds. 38. New antiallergic 4H-pyrido[1,2-a]pyrimidin-4-ones. 3” (1983)
